For data set [1], the system named is Hepatocyte. In words: Drug uptake in human hepatocyte at 10 uM after 24 hrs assessed per 10^6 cells. The following applies: hepatocytes. Type of data set: ADME, cell-based. The procedure, abridged: (§1)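 Primary human hepatocytes from 3 donors were plated on collagen and recovered for ≥18 h. They were exposed for 24 h, in duplicate, to 0–250 μM drug: 3H-labelled material diluted with unlabelled compound. Total intracellular radioactivity and individual phosphates were measured in methanol extracts by SAX HPLC with radiometric detection. Results are pmol/10^6 cells, mean ± S.D.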

For data set [2], the system named is Hepatocyte. In words: Drug uptake in human hepatocyte at 100 uM after 24 hrs assessed as 4-amino-1-((2R,3R,4R,5R)-3-fluoro-4-hydroxy-5-(hydroxymethyl)-3-methyl-tetrahydrofuran-2-yl)pyrimidin-2(1H)-one tri phosphate level per 10^6 cells. Type of data set: ADME, cell-based. As to conditions: hepatocytes. Put shortly: as §1
The subject of data set [3] is Hepatocyte. Briefly: Drug uptake in human hepatocyte at 100 uM after 24 hrs assessed as 4-amino-1-((2R,3R,4R,5R)-3-fluoro-4-hydroxy-5-(hydroxymethyl)-3-methyl-tetrahydrofuran-2-yl)pyrimidin-2(1H)-one di phosphate level per 10^6 cells. As to conditions: hepatocytes. Type of data set: ADME, cell-based. Put shortly: as §1
The test system of data set [4] is Hepatocyte. In words: Drug uptake in human hepatocyte at 2 uM after 48 hrs assessed per 10^6 cells. It counts as ADME, cell-based. As to conditions: hepatocytes. The procedure, abridged: (§2)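 Primary human hepatocytes from 4 donors were plated at 1.5 million cells/well on collagen and recovered for ≥18 h. They were dosed with 3H-labelled drug at 2 μM (10 μCi/ml) for 1–72 h, in duplicate, at 37°C. Cold 60% methanol extracts were run on SAX ion-exchange HPLC with radiometric detection and compared with reference standards. Results are pmol/10^6 cells, mean ± S.D.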

Data set [5] concerns Hepatocyte. Briefly: Drug uptake in human hepatocyte at 2 uM after 6 hrs assessed per 10^6 cells. Type of data set: ADME, cell-based. As to conditions: hepatocytes. The procedure, abridged: as §2
The test system of data set [6] is Hepatocyte. Briefly: Drug uptake in human hepatocyte at 100 uM after 24 hrs assessed as 1-((2R,3R,4R,5R)-3-fluoro-4-hydroxy-5-(hydroxymethyl)-3-methyl-tetrahydrofuran-2-yl)pyrimidine-2,4(1H,3H)-dione tri phosphate level per 10^6 cells. As to conditions: hepatocytes. It counts as ADME, cell-based. The procedure, abridged: as §1
For data set [7], the system named is Hepatocyte. In words: Drug uptake in human hepatocyte at 2 uM after 24 hrs assessed as 4-amino-1-((2R,3R,4R,5R)-3-fluoro-4-hydroxy-5-(hydroxymethyl)-3-methyl-tetrahydrofuran-2-yl)[…]-2(1H)-one tri phosphate level per 10^6 cells. Type of data set: ADME, cell-based. As to conditions: hepatocytes. The procedure, abridged: as §2
The test system of data set [8] is Hepatocyte. In words: Drug uptake in human hepatocyte at 250 uM after 24 hrs assessed per 10^6 cells. It counts as ADME, cell-based. As to conditions: hepatocytes. The procedure, abridged: as §1
For data set [9], the system named is Hepatocyte. Briefly: Drug uptake in human hepatocyte at 2 uM after 1 hr assessed per 10^6 cells. The following applies: hepatocytes. Type of data set: ADME, cell-based. Put shortly: as §2
Data set [10] deals with Hepatocyte. In words: Drug uptake in human hepatocyte at 50 uM after 24 hrs assessed as 1-((2R,3R,4R,5R)-3-fluoro-4-hydroxy-5-(hydroxymethyl)-3-methyl-tetrahydrofuran-2-yl)pyrimidine-2,4(1H,3H)-dione tri phosphate level per 10^6 cells. It counts as ADME, cell-based. The following applies: hepatocytes. The procedure, abridged: as §1
The next data set relates to Hepatitis C virus. Briefly: Antiviral activity against HCV 1b Con1 in 2209-23 cells after 72 hrs by luciferase based replicon assay. As to conditions: genotype 1b Con 1, 2209-23, 72 h. Type of data set: functional, organism-based, Hepacivirus hominis. Put shortly: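 Huh7-derived 2209-23 cells carrying a bicistronic genotype 1b Con1 subgenomic HCV replicon with a Renilla luciferase reporter of RNA replication. Cells were exposed to compound for 72 h, and dose-dependent reduction of luciferase activity was measured to give IC50.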
On the technique in general: Replicon systems follow genome replication, usually without infectious particles.

Data set [11] relates to Hepatocyte. In words: Drug uptake in human hepatocyte at 2 uM after 48 hrs assessed as 1-((2R,3R,4R,5R)-3-fluoro-4-hydroxy-5-(hydroxymethyl)-3-methyl-tetrahydrofuran-2-yl)pyrimitrine-2,4(1H,3H)-trione tri phosphate level per 10^6 cells. It counts as ADME, cell-based. The following applies: hepatocytes. Put shortly:
as §2

Data set [12] deals with Hepatocyte. Briefly: Drug uptake in human hepatocyte at 25 uM after 24 hrs assessed as 4-amino-1-((2R,3R,4R,5R)-3-fluoro-4-hydroxy-5-(hydroxymethyl)-3-methyl-tetrahydrofuran-2-yl)pyrimidin-2(1H)-one tri phosphate level per 10^6 cells. Type of data set: ADME, cell-based. The following applies: hepatocytes. The procedure, abridged: as §1
For data set [13], the system named is Hepatocyte. Briefly: Drug uptake in human hepatocyte at 25 uM after 24 hrs assessed as 1-((2R,3R,4R,5R)-3-fluoro-4-hydroxy-5-(hydroxymethyl)-3-methyl-tetrahydrofuran-2-yl)pyrimidine-2,4(1H,3H)-dione di phosphate level per 10^6 cells. It counts as ADME, cell-based. As to conditions: hepatocytes. Put shortly:
as §1

The subject of data set [14] is Hepatocyte. In words: Drug uptake in human hepatocyte at 10 uM after 24 hrs assessed as 1-((2R,3R,4R,5R)-3-fluoro-4-hydroxy-5-(hydroxymethyl)-3-methyl-tetrahydrofuran-2-yl)pyrimidine-2,4(1H,3H)-dione di phosphate level per 10^6 cells. Type of data set: ADME, cell-based. The following applies: hepatocytes. The procedure, abridged:
as §1

In data set [15] the test system is Hepatocyte. In words: Drug uptake in human hepatocyte at 2 uM after 24 hrs assessed as 4-amino-1-((2R,3R,4R,5R)-3-fluoro-4-hydroxy-5-(hydroxymethyl)-3-methyl-tetrahydrofuran-2-yl)pyrimidin-2(1H)-one tri phosphate level per 10^6 cells. It counts as ADME, cell-based. As to conditions: hepatocytes. Put shortly:
as §1

For data set [16], the system named is Hepatocyte. In words: Drug uptake in human hepatocyte at 10 uM after 24 hrs assessed as 4-amino-1-((2R,3R,4R,5R)-3-fluoro-4-hydroxy-5-(hydroxymethyl)-3-methyl-tetrahydrofuran-2-yl)pyrimidin-2(1H)-one tri phosphate level per 10^6 cells. The following applies: hepatocytes. Type of data set: ADME, cell-based. Put shortly:
as §1

For data set [17], the system named is Hepatocyte. Briefly: Drug uptake in human hepatocyte at 2 uM after 24 hrs assessed per 10^6 cells. It counts as ADME, cell-based. As to conditions: hepatocytes.
The test system of data set [18] is Hepatocyte. Briefly: Drug uptake in human hepatocyte at 2 uM after 16 hrs assessed per 10^6 cells. Type of data set: ADME, cell-based. The following applies: hepatocytes. The procedure, abridged: as §2
Data set [19] relates to Hepatocyte. Briefly: Drug uptake in human hepatocyte at 25 uM after 24 hrs assessed as 4-amino-1-((2R,3R,4R,5R)-3-fluoro-4-hydroxy-5-(hydroxymethyl)-3-methyl-tetrahydrofuran-2-yl)pyrimidin-2(1H)-one di phosphate level per 10^6 cells. Type of data set: ADME, cell-based. The following applies: hepatocytes. Put shortly: as §1

The IC50 is the concentration that inhibits the measured activity by half. Higher therefore signals lower potency. In the case of `C[C@@]1(F)[C@H](O)[C@@H](CO)O[C@H]1n1ccc(N)nc1=O`, the Drug uptake was found to be 165.5 pmol in the data set on Hepatocyte [1]; 34.3 pmol with Hepatocyte [2]; 13.4 pmol in the data set on Hepatocyte [3]; 31.9 pmol with Hepatocyte [4]; 32.9 pmol with Hepatocyte [5]; 71.2 pmol in the data set on Hepatocyte [6]. The Drug uptake with Hepatocyte [7] was 1.1 pmol; with Hepatocyte [8], 3591.3 pmol; in the data set with Hepatocyte [9] it was 30.4 pmol; in the data set with Hepatocyte [10], 34.9 pmol; in the data set on Hepatocyte [11], 2 pmol; in the data set on Hepatocyte [12], 11.3 pmol. Further, the Drug uptake in the data set with Hepatocyte [13] turned out to be 9.5 pmol; in the data set with Hepatocyte [14] it was 4.8 pmol; with Hepatocyte [15], 1.4 pmol; in the data set on Hepatocyte [16], 5.6 pmol; with Hepatocyte [17], 36.4 pmol; in the data set on Hepatocyte [18], 34.4 pmol. Also, in the data set with Hepatocyte [19], the Drug uptake came to 3.4 pmol. Also, in the data set on Hepatitis C virus, the IC50 came out at 0.6 µM.
